From PubChem BioAssay
Hits are enriched below; roughly 7.2% of the tested compounds scored in any of these assays.
PostGolgi yeast = phenotypic screen on post-Golgi transport, primary screen | inhibition, % at 10 µM | post-Golgi transport phenotypic cell assay | AID 739, 2007 | 98,000 compounds, 0.9% hits;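 also: yeast cells grown in 1536-well plates; yeast grown about 18 h at 30C before absorbance read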
Ecoli tolC = growth inhibitors of E. coli tolC mutant, primary screen, strain BW25113 ΔtolC::kan, 384-well | growth inhibition, % at 10 µM (by protocol) | 65,000 compounds, 2.2% hits | OD615;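 active = growth inhibition at or above a cutoff equal to the mean over every tested compound plus 3 SD, cut at about 60% in these data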;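 also: growth measured after 20 h incubation at 37 °C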
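Test system: E. coli BW25113 ΔtolC::kan bacteria | Medium: Kanamycin-containing LB broth (50 µg/mL) | Dosing: One dose of 10 µM final | Times: 20 h incubation with compound, 37 °C | Detection: Optical density read at 615 nm | Read-out basis: Percent growth inhibition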
PostGolgi ctrl = growth inhibition of yeast control strain, primary screen, counter-screen for post-Golgi transport modulator project | inhibition, % at 10 µM | 98,000 compounds, 5% hits | efflux-deficient yeast background strain, growth absorbance A615, 16 h
E coli WT exp = growth inhibitors of wild-type E. coli, primary screen, strain BW25113, expanded library, OD600. OD600 absorbance. growth inhibition, % at 100 µM. 98,000 compounds, 0.15% hits;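 active = growth inhibition above about 50% at one test dose, limit read from the data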;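 also: growth measured after 20 h incubation at 37 °C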
PLAP activator = PLAP enzyme activators, biochemical, luminescence, HTS; Alkaline phosphatase, placental type (Homo sapiens), P05187; purified PLAP enzyme, luminescent substrate read-out; active compounds read high; activation fold at 20 µM; 96,000 compounds, 1.2% hits; in the data active = activation fold above about 2
Target sequence (P05187 whole entry, looked up): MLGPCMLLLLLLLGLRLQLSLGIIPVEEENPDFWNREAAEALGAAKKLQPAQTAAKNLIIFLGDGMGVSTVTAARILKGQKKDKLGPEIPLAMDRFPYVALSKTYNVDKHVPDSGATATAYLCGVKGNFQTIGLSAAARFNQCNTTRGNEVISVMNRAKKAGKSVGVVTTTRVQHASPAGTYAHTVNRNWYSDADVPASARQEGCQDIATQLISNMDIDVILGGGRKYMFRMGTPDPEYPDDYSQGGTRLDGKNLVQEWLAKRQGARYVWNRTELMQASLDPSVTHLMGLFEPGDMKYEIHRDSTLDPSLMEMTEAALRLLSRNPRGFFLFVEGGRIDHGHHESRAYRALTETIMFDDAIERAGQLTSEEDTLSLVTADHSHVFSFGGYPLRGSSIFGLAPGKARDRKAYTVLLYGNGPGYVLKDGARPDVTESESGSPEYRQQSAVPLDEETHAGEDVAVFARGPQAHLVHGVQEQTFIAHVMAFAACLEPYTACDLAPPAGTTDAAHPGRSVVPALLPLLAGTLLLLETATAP
Large screens that a line does not name were inactive. Rule as the data show it, unless noted: active = inhibition above about 30%; inactive = the rest.

CCOC(=O)c1cc2occc2n1CC(=O)N1CCCc2ccccc21	none
CCCc1cc(C(=O)Nc2cccc(C(C)=O)c2)no1	none
CCOC(=O)c1c(C)n(C)c2ccc(OC(C)C(=O)OC)cc12 (stereo not drawn)	PostGolgi ctrl 32
CC(C)(C)NC(=O)CN(Cc1cccnc1)C(=O)c1csnn1	none
Cc1cc(N2CCN(c3ccccc3Cl)CC2)n2cc(-c3ccccc3)nc2n1	PostGolgi ctrl 34.0 (no result: Ecoli tolC)
COC(=O)CCS(=O)(=O)c1nc(-c2ccccc2)cc(C(F)(F)F)n1	PostGolgi ctrl 56.9 (no result: Ecoli tolC)
N#C/C(=C\c1ccc[nH]1)Sc1nc2ccccc2s1	Ecoli tolC 100.0
O=C(Nc1nccs1)C(NS(=O)(=O)c1ccc(Br)s1)c1ccccc1 (stereo not drawn)	Ecoli tolC 61.0
CCOC(=O)Cc1csc(SCc2nc3ccccc3c(=O)[nH]2)n1	none
Cc1cccc(C)c1OCC(=O)N=Nc1c(O)[nH]c2ccc(Br)cc12	PostGolgi ctrl 38 (no result: Ecoli tolC)
CCN1CCN(C(c2cc3cccc(C)c3[nH]c2=O)c2nnnn2Cc2ccccc2)CC1 (stereo not drawn)	none
Cc1ccc(OCc2nnc(SCc3ccc(C#N)cc3)n2-c2ccc(C)cc2)cc1	PostGolgi ctrl 38.7 (no result: Ecoli tolC)
Cn1cc(C(c2ccccn2)c2cn(C)c3ccccc23)c2ccccc21	PostGolgi ctrl 53 (no result: Ecoli tolC)
O=C(NC1CCCCC1)C(c1ccccc1)N(C(=O)Cc1ccsc1)c1ccccc1 (stereo not drawn)	none (no result: Ecoli tolC)
CCOc1cnc(-c2ccc(OC)cc2)o1	PostGolgi yeast 31 (no result: Ecoli tolC)
Fc1cccc(-c2cc3nc4c(c(N5CCC6(CC5)OCCO6)n3n2)CCCC4)c1	PostGolgi ctrl 81.1
Cc1cc(C)n(-c2nc3ccccc3c(=O)n2OCC(=O)Nc2c(C)cccc2C)n1	none
CCOC(=O)c1cnc(-n2nc(C)cc2C)nc1N1CC(C)OC(C)C1 (stereo not drawn)	none (no result: PostGolgi yeast, PostGolgi ctrl, E coli WT exp, PLAP activator)
CC1Oc2ccccc2N(Cc2ccccc2Cl)C1=O (stereo not drawn)	Ecoli tolC 61 (no result: PLAP activator)
CNc1nc(C)c(C(=O)c2ccc(Cl)cc2)s1	none (no result: Ecoli tolC)
NNC(=O)Cn1c(SCc2ccccc2)nc2ccccc21	none (no result: Ecoli tolC)
O=S(=O)(Nc1ccc(Cc2ccncc2)cc1)c1cccs1	none (no result: Ecoli tolC)
CCN(CCCNC(=O)c1[nH]c(C)c(C(C)=O)c1C)c1cccc(C)c1	Ecoli tolC 98
Cc1cc(Cl)ccc1OCCCC(=O)Nc1cccnc1	PostGolgi yeast 34
COc1ccccc1N1CCN(CC(O)c2ccc3cc[nH]c3c2)CC1 (stereo not drawn)	PostGolgi yeast 39.1
Cc1ccc(O)c(-c2cc(-c3ccccc3F)[nH]n2)c1	PostGolgi ctrl 66.6 (no result: Ecoli tolC)
CC1CC(C)CN(S(=O)(=O)c2ccc(C(=O)Nc3sccc3C(N)=O)cc2)C1 (stereo not drawn)	none (no result: Ecoli tolC)
CN1CC2=Cc3ccccc3OC23Oc2ccccc2C=C3C1	none
Cc1ccc(NC(=O)c2oc3ccccc3c2NC(=O)c2ccc3c(c2)OCO3)cc1	none
O=C(N/N=C/c1ccc(Sc2nc3ccccc3s2)c([N+](=O)[O-])c1)c1ccccn1	none (no result: Ecoli tolC)
Cn1c(=O)c(C(=S)NC(=O)C2CC2)c(N)n(Cc2ccccc2)c1=O	Ecoli tolC 86 (no result: PostGolgi yeast)
CCOC(=O)Cn1c2c(c(=N)c3c1CCC3)CCC2	none
COc1ccc(Cn2nnnc2C(c2cc3cccc(C)c3[nH]c2=O)N2CCOCC2)cc1 (stereo not drawn)	PostGolgi ctrl 34
CCOC(=O)c1c(NC(=O)CN2CCN(c3ccc(Cl)cc3)CC2)sc(C)c1C	none (no result: Ecoli tolC)
O=C(NCc1ccco1)c1ccc(CS(=O)(=O)c2cccc(C(F)(F)F)c2)o1	none
CC(SC1CCCC1)C(=O)NC(C)(C#N)C(C)C (stereo not drawn)	PostGolgi ctrl 31
FC(F)(F)c1cccc(NC(=S)Nc2ccc(Cl)cc2Cl)c1	PostGolgi yeast 37.5, PostGolgi ctrl 52.7 (no result: Ecoli tolC)
Cc1ccc(S(=O)(=O)N=S(CC2CC2(Cl)Cl)CC2CC2(Cl)Cl)cc1 (stereo not drawn)	none (no result: Ecoli tolC)
Oc1ccccc1-c1cc(C(F)(F)F)[nH]n1	none (no result: PostGolgi yeast, PostGolgi ctrl, E coli WT exp, PLAP activator)
O=C(C1CCN(S(=O)(=O)c2ccc3c(c2)OCCO3)CC1)N1CCc2ccccc21	PostGolgi ctrl 33
CCCCC(=O)Nc1ccc(F)c(Cl)c1	none
CC(NC(=O)c1ccc(CS(=O)(=O)Cc2ccccc2F)o1)c1ccc2c(c1)OCCO2 (stereo not drawn)	none (no result: PLAP activator)
Cc1cc(C)c(C#N)c(N2CCN(CCOc3ccc(Cl)cc3)CC2)n1	Ecoli tolC 100, PostGolgi ctrl 32
CCc1ccccc1N(CC)C(=O)CCc1nc(-c2ccc(C)cc2)no1	Ecoli tolC 95
N#CC1=C(N)c2ccccc2CC12CCCCC2	PostGolgi ctrl 39 (no result: Ecoli tolC)
O=C(Nc1nnc(-c2ccc3c(c2)CCCC3)o1)C1CCCCC1	none
CCN(CC)CCOC(=O)C1(c2ccc(OC)c(OC)c2)CCCC1	PostGolgi ctrl 49.8
CCCC(=O)N1CCN(c2ccc(NC(=S)NC(=O)CC)cc2)CC1	none (no result: Ecoli tolC)
COn1c(SC(C)C)nc2ccccc2c1=O	PostGolgi ctrl 34 (no result: Ecoli tolC)
CCCOc1ccc(/C=C/C(=O)Nc2ccc([N+](=O)[O-])cc2)cc1	PostGolgi ctrl 95.0 (no result: Ecoli tolC)
Cc1ccccc1C(=O)Nc1nnc(-c2ccc(F)cc2)o1	none
CCCCNC(=O)Nc1cc(C(=O)OC)ccc1Cl	none (no result: Ecoli tolC)
CCCOc1ccc(-c2nc(OCC)c3ccccc3n2)cc1	none (no result: Ecoli tolC)
COC(=O)c1ccc(Cc2ccc(C(=O)OC)o2)o1	PostGolgi ctrl 36
O=C(NCCCN1CCc2ccccc2C1)C1CCN(S(=O)(=O)N2CCCC2)CC1	none
CN(C)c1nc(N2CCCCC2)nc(N2CCCCC2)n1	none (no result: PostGolgi yeast, PostGolgi ctrl, E coli WT exp, PLAP activator)
O=C1c2ccccc2-c2onc3ccc(NCc4ccco4)c1c23	PostGolgi ctrl 34.4
CN(CC(=O)N1CCN(c2ccccc2)CC1)S(=O)(=O)c1cnc[nH]1	PostGolgi ctrl 36
COc1cc(/C=C2/CCC/C(=C\c3cc(O)c(OC)c(Cl)c3)C2=O)cc(Cl)c1O	none (no result: Ecoli tolC)
O=C(Nc1nnc(-c2ccc(F)cc2)o1)c1ccco1	Ecoli tolC 77 (no result: PostGolgi yeast, PostGolgi ctrl, E coli WT exp, PLAP activator)
CCOC(=O)C(CC)(CC)C(=O)/C=C/c1ccc(Br)cc1	none (no result: Ecoli tolC)
Nc1ccccc1-c1nnc(SCc2ccccc2Cl)[nH]c1=O	PostGolgi ctrl 37 (no result: Ecoli tolC)
Cc1cc(C)c2c(c1)SC1=NC(c3ccccc3)(C(F)(F)F)NC(=O)N12 (stereo not drawn)	PostGolgi ctrl 43 (no result: Ecoli tolC)
Cc1sc2nc3ccc(N4CCCC4)nn3c(=O)c2c1C	none (no result: PostGolgi yeast, PostGolgi ctrl, E coli WT exp, PLAP activator)
